The values that follow come from ChEMBL document CHEMBL1124328, “Hypoxia-selective antitumor agents. 1. Relationships between structure, redox properties and hypoxia-selective cytotoxicity for 4-substituted derivatives of nitracrine” (J Med Chem, 1989).

A word on the pKa: it is the pH at which an ionisable group is half protonated.

Test system in one series: not listed separately
Put plainly: Relative lipophilicity of the compound. Type of series: physicochemical. The settings on record: octanol/water.
`Cc1ccc([N+](=O)[O-])c2c(NCCCN(C)C)c3ccccc3nc12`: the Rm was -0.76.

Compound `CN(C)CCCNc1c2ccccc2nc2c(Cl)ccc([N+](=O)[O-])c12` returned a Rm of -0.25.

`CC(=O)OCCN(CCOC(C)=O)c1ccc([N+](=O)[O-])c2c(NCCCN(C)C)c3ccccc3nc12` returned a Rm of -0.29.

On to `CN(C)CCCNc1c2ccccc2nc2cccc([N+](=O)[O-])c12` [NITRACRINE], for which the Rm is -0.85.

Compound `COc1ccc([N+](=O)[O-])c2c(NCCCN(C)C)c3ccccc3nc12` gave a Rm of -0.88.

`CN(C)CCCNc1c2ccccc2nc2c(F)ccc([N+](=O)[O-])c12` came in with a Rm of -0.46.

Turning to `CN(C)CCCNc1c2ccccc2nc2c(N(C)C)ccc([N+](=O)[O-])c12`, the Rm is -0.63.

Take `CN(C)CCCNc1c2ccccc2nc2c(N(CCO)CCO)ccc([N+](=O)[O-])c12`: the Rm is given as -0.74.

Test system in another series: not listed separately
In words: Compound''s one-electron reduction potential (E(1)) has been measured by radiolysis at pH 7.
Details: not given
The essentials:
(§1)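 Pulse radiolysis on a 1.8 MV linac (ca. 3 Gy in 0.2 μs) of solutions at 21 °C in a 2-cm pathlength cell, buffered at pH 7 with 2 mM sodium phosphate. Dose was set by aerated 10 mM KSCN absorbance at 472 nm. The equilibrium constant K for ArNO₂/ArNO₂•⁻ versus benzylviologen came from radical ratios over various substrate concentrations. E(1) was derived from K relative to E(BV²⁺/BV•⁺).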
`COC(=O)c1ccc([N+](=O)[O-])c2c(NCCCN(C)C)c3ccccc3nc12` registered an E of -244 mV.

Take `Cc1ccc([N+](=O)[O-])c2c(NCCCN(C)C)c3ccccc3nc12`: the E was -321 mV.

Take `CN(C)CCCNc1c2ccccc2nc2c(Cl)ccc([N+](=O)[O-])c12`: the E was -325 mV.

Compound `CC(=O)OCCN(CCOC(C)=O)c1ccc([N+](=O)[O-])c2c(NCCCN(C)C)c3ccccc3nc12` returned an E of -314 mV.

With `CN(C)CCCNc1c2ccccc2nc2cccc([N+](=O)[O-])c12` [NITRACRINE], the E is -303 mV.

The compound `COc1ccc([N+](=O)[O-])c2c(NCCCN(C)C)c3ccccc3nc12` displayed an E of -361 mV.

In turn, `CN(C)CCCNc1c2ccccc2nc2c(F)ccc([N+](=O)[O-])c12` gave an E of -354 mV.

`CN(C)CCCNc1c2ccccc2nc2c(N(C)C)ccc([N+](=O)[O-])c12` displayed an E of -334 mV.

Another series relates to Nucleic Acid. In words: Logarithm of association constant for binding to poly[d(A-T)], determined by ethidium displacement. Type of series: nucleic-acid assay.
Details: not given
The essentials:
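Ethidium displacement assay with poly[d(A-T)], giving log association constant. No quenching corrections were applied.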
For the compound `COC(=O)c1ccc([N+](=O)[O-])c2c(NCCCN(C)C)c3ccccc3nc12`, the Log K was 6.06 M-1.

As to `Cc1ccc([N+](=O)[O-])c2c(NCCCN(C)C)c3ccccc3nc12`, the Log K was 7.23 M-1.

In the case of `CN(C)CCCNc1c2ccccc2nc2c(Cl)ccc([N+](=O)[O-])c12`, the Log K was 5.95 M-1.

Turning to `CC(=O)OCCN(CCOC(C)=O)c1ccc([N+](=O)[O-])c2c(NCCCN(C)C)c3ccccc3nc12`, the Log K is 6.5 M-1.

On to `CN(C)CCCNc1c2ccccc2nc2cccc([N+](=O)[O-])c12` [NITRACRINE], for which the Log K was 6.92 M-1.

For the compound `COc1ccc([N+](=O)[O-])c2c(NCCCN(C)C)c3ccccc3nc12`, the Log K is 6.76 M-1.

`CN(C)CCCNc1c2ccccc2nc2c(F)ccc([N+](=O)[O-])c12`: the Log K was 6.15 M-1.

Turning to `CN(C)CCCNc1c2ccccc2nc2c(N(C)C)ccc([N+](=O)[O-])c12`, the Log K was 7.11 M-1.

With `CN(C)CCCNc1c2ccccc2nc2c(N(CCO)CCO)ccc([N+](=O)[O-])c12`, the Log Ke was 6.73 M-1.

Test system in the next series: not listed separately
Put plainly: Ratio of cytotoxicity determined in air to that of cytotoxicity determined in N2 was measured under aerobic conditions to hypoxic conditions by the clonogenic assay against Chinese hamster ovary (subline AA8) cells. Type of series: cell-based, Cricetulus griseus. The settings on record: subline AA8 (CHO-AA8). In a few lines: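 Clonogenic survival of plateau-phase AA8 cells in stirred suspension at 37 °C. Cells and drug were pre-gassed separately for 45 min with 5% CO₂ in air or in N₂, then mixed using a gas-purged syringe. Plating efficiency was sampled over up to 3 h. Drug levels were chosen to give similar killing rates under both gases. Ratio = CT₁₀(air)/CT₁₀(N₂), where CT₁₀ is concentration × time for 10% survival.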
In the case of `COC(=O)c1ccc([N+](=O)[O-])c2c(NCCCN(C)C)c3ccccc3nc12`, the selectivity ratio stood at 0.32.

Take `Cc1ccc([N+](=O)[O-])c2c(NCCCN(C)C)c3ccccc3nc12`: the selectivity ratio was 10.

For `CN(C)CCCNc1c2ccccc2nc2c(Cl)ccc([N+](=O)[O-])c12`, the selectivity ratio is 13.6.

Regarding `CC(=O)OCCN(CCOC(C)=O)c1ccc([N+](=O)[O-])c2c(NCCCN(C)C)c3ccccc3nc12`, the selectivity ratio stood at 11.5.

`CN(C)CCCNc1c2ccccc2nc2cccc([N+](=O)[O-])c12` [NITRACRINE]: the selectivity ratio came to 9.9.

Turning to `COc1ccc([N+](=O)[O-])c2c(NCCCN(C)C)c3ccccc3nc12`, the selectivity ratio was 16.

As for `CN(C)CCCNc1c2ccccc2nc2c(F)ccc([N+](=O)[O-])c12`, the selectivity ratio was found to be 5.3.

For the compound `CN(C)CCCNc1c2ccccc2nc2c(N(C)C)ccc([N+](=O)[O-])c12`, the selectivity ratio turned out to be 16.

`CN(C)CCCNc1c2ccccc2nc2c(N(CCO)CCO)ccc([N+](=O)[O-])c12`: the selectivity ratio is 6.

Test system in another series: not listed separately
In words: Dissociation constant was determined. Type of series: physicochemical.
Details: not given
Take `COC(=O)c1ccc([N+](=O)[O-])c2c(NCCCN(C)C)c3ccccc3nc12`: the pKa stood at 5.35.

Test system in a further series: not listed separately
In words: Dissociation constant of the compound.
Details: not given
Type of series: physicochemical.
In the case of `Cc1ccc([N+](=O)[O-])c2c(NCCCN(C)C)c3ccccc3nc12`, the pKa was 6.29.

`CN(C)CCCNc1c2ccccc2nc2c(Cl)ccc([N+](=O)[O-])c12` returned a pKa of 5.

Regarding `CC(=O)OCCN(CCOC(C)=O)c1ccc([N+](=O)[O-])c2c(NCCCN(C)C)c3ccccc3nc12`, the pKa came to 6.2.

For the compound `CN(C)CCCNc1c2ccccc2nc2cccc([N+](=O)[O-])c12` [NITRACRINE], the pKa amounted to 6.21.

The compound `COc1ccc([N+](=O)[O-])c2c(NCCCN(C)C)c3ccccc3nc12` gave a pKa of 6.61.

Compound `CN(C)CCCNc1c2ccccc2nc2c(F)ccc([N+](=O)[O-])c12` gave a pKa of 5.41.

`CN(C)CCCNc1c2ccccc2nc2c(N(C)C)ccc([N+](=O)[O-])c12` showed a pKa of 6.47.

For the compound `CN(C)CCCNc1c2ccccc2nc2c(N(CCO)CCO)ccc([N+](=O)[O-])c12`, the pKa came out at 6.53.

Test system in the next series: not listed separately
In words: Cytotoxicity was measured under aerobic conditions by the clonogenic assay against Chinese hamster ovary (subline AA8) cells. Type of series: cell-based, Cricetulus griseus. The arrangement: unit not given here.
Details: not given
The essentials:
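CHO AA8 cells were grown in alpha MEM with 10% FCS, then taken to unfed plateau phase in spinner flasks (1.0–1.3 × 10⁶ cells/mL). Cells were resuspended in 5% FCS medium, and cells and drug were pre-equilibrated separately for 45 min at 37 °C under flowing 5% CO₂ in air. Exposure was as stirred suspension for up to 3 h, with plating efficiency sampled over time. CT₁₀ is the concentration × time giving 10% survival.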
The compound `COC(=O)c1ccc([N+](=O)[O-])c2c(NCCCN(C)C)c3ccccc3nc12` registered a CT10 of 8.

`Cc1ccc([N+](=O)[O-])c2c(NCCCN(C)C)c3ccccc3nc12` yielded a CT10 of 2.

Compound `CN(C)CCCNc1c2ccccc2nc2c(Cl)ccc([N+](=O)[O-])c12` had a CT10 of 0.68.

`CC(=O)OCCN(CCOC(C)=O)c1ccc([N+](=O)[O-])c2c(NCCCN(C)C)c3ccccc3nc12` registered a CT10 of 575.

In the case of `CN(C)CCCNc1c2ccccc2nc2cccc([N+](=O)[O-])c12` [NITRACRINE], the CT10 was determined as 0.47.

Turning to `COc1ccc([N+](=O)[O-])c2c(NCCCN(C)C)c3ccccc3nc12`, the CT10 is listed as 22.

In turn, `CN(C)CCCNc1c2ccccc2nc2c(F)ccc([N+](=O)[O-])c12` yielded a CT10 of 2.

Regarding `CN(C)CCCNc1c2ccccc2nc2c(N(C)C)ccc([N+](=O)[O-])c12`, the CT10 came to 720.

Compound `CN(C)CCCNc1c2ccccc2nc2c(N(CCO)CCO)ccc([N+](=O)[O-])c12` showed a CT10 of 540.

Test system in another series: not listed separately
In words: Compound's one-electron reduction potential (E(1)) has been measured by radiolysis at pK1.
Details: not given
The essentials:
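Calculated from E(1) measured at pH 7 using the paper's pH-dependence expression. Side-chain pKa values (pK2, pKr2) were assumed equal for all derivatives, and the acridine radical pKa was assumed 4.3 pH units above pK1.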
`COC(=O)c1ccc([N+](=O)[O-])c2c(NCCCN(C)C)c3ccccc3nc12` gave an E of -164 mV.

For the compound `Cc1ccc([N+](=O)[O-])c2c(NCCCN(C)C)c3ccccc3nc12`, the E is -292 mV.

`CN(C)CCCNc1c2ccccc2nc2c(Cl)ccc([N+](=O)[O-])c12` had an E of -225 mV.

On to `CC(=O)OCCN(CCOC(C)=O)c1ccc([N+](=O)[O-])c2c(NCCCN(C)C)c3ccccc3nc12`, for which the E was -280 mV.

As to `CN(C)CCCNc1c2ccccc2nc2cccc([N+](=O)[O-])c12` [NITRACRINE], the E is -270 mV.

With `COc1ccc([N+](=O)[O-])c2c(NCCCN(C)C)c3ccccc3nc12`, the E is -346 mV.

The compound `CN(C)CCCNc1c2ccccc2nc2c(F)ccc([N+](=O)[O-])c12` displayed an E of -277 mV.

As to `CN(C)CCCNc1c2ccccc2nc2c(N(C)C)ccc([N+](=O)[O-])c12`, the E is -314 mV.

Test system in a further series: not listed separately
In words: Equilibrium constant measured by the pulse radiolysis at pH 7. Type of series: ADME.
Details: not given
The essentials:
as §1
`COC(=O)c1ccc([N+](=O)[O-])c2c(NCCCN(C)C)c3ccccc3nc12` registered a K of 175 M⁻¹.

The compound `Cc1ccc([N+](=O)[O-])c2c(NCCCN(C)C)c3ccccc3nc12` yielded a K of 8.8 M⁻¹.

For the compound `CN(C)CCCNc1c2ccccc2nc2c(Cl)ccc([N+](=O)[O-])c12`, the K amounted to 7 M⁻¹.

The compound `CC(=O)OCCN(CCOC(C)=O)c1ccc([N+](=O)[O-])c2c(NCCCN(C)C)c3ccccc3nc12` had a K of 11.7 M⁻¹.

For `CN(C)CCCNc1c2ccccc2nc2cccc([N+](=O)[O-])c12` [NITRACRINE], the K amounted to 18 M⁻¹.

`COc1ccc([N+](=O)[O-])c2c(NCCCN(C)C)c3ccccc3nc12` gave a K of 1.9 M⁻¹.

In the case of `CN(C)CCCNc1c2ccccc2nc2c(F)ccc([N+](=O)[O-])c12`, the K came to 2.4 M⁻¹.

Regarding `CN(C)CCCNc1c2ccccc2nc2c(N(C)C)ccc([N+](=O)[O-])c12`, the K was 5.3 M⁻¹.
